Assay results collected from several papers.
Lines come from different studies, so protocols differ.
Target: Serine/threonine-protein kinase haspin (HASPIN, Homo sapiens, UniProt Q8TF76)
One construct used (Q8TF76 1-798): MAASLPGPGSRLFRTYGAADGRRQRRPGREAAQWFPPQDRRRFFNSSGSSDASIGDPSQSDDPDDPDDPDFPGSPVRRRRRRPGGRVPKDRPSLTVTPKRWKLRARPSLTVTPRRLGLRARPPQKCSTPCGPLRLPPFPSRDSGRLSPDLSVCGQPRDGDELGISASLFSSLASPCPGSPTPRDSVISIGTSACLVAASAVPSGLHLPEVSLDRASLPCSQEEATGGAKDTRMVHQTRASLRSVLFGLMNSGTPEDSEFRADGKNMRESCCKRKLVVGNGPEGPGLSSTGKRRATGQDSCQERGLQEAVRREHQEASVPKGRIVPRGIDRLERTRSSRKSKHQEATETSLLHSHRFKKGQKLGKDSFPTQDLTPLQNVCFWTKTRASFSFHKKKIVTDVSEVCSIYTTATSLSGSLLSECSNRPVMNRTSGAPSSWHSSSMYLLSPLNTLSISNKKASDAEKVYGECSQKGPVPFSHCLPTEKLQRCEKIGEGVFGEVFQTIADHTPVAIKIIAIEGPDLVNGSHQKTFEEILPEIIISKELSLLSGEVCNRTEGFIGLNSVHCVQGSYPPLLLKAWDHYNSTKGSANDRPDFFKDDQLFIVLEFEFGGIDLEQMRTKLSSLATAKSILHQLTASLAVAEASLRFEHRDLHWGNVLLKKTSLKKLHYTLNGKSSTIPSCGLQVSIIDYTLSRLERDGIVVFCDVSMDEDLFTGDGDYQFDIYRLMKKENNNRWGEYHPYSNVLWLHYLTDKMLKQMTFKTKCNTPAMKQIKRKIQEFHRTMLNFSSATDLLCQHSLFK

| SMILES | read-out | mode | method | tested at | measurement | result |
| --- | --- | --- | --- | --- | --- | --- |
| COc1ccc(C(=O)Nc2sc3c(c2C(N)=O)CCCC3)cc1OC | enzyme activity | inhibitor | – | 0.5 µM | remaining activity | 82.8% |
| Cc1ccc(Nc2nccc(N(C)c3ccc4c(C)n(C)nc4c3)n2)cc1S(N)(=O)=O | enzyme activity | inhibitor | – | 0.3 µM | inhibition | 0% |
| O=C1NC(=O)c2cc(Nc3ccc(F)cc3)c(Nc3ccc(F)cc3)cc21 | cell-free assay | – | – | 0.5 µM | remaining signal | 95.1% |
| Cc1nc(Cc2cccc(C(F)(F)F)c2)sc1-c1ccc(C(N)=O)nc1 | cell-free assay | – | competition with immobilised ligand | 1 µM | remaining binding | 100% |
| Cc1ccc(NC(=O)c2ccc(C)c(C(F)(F)F)c2)cc1C#Cc1nn(C2CCC(O)CC2)c2ncnc(N)c12 (stereo not shown) | cell-free assay | – | – | 10 µM | remaining signal | 93% |
| COc1cc2nccc(Oc3ccc(NC(=S)NC(=O)c4ccccc4C)cc3)c2cc1OC | enzyme activity | inhibitor | – | 0.5 µM | remaining activity | 95.9% |
| COc1cc(-c2cc(-c3ccc(N4CCNCC4)cc3)cnc2C)cc(OC)c1OC | enzyme activity | inhibitor | – | 0.1 µM | inhibition | 3% |
| CC/C(=N\NC(=O)NCc1cccc(O)c1)c1ccc(O)c(C)c1O | enzyme activity | inhibitor | – | 0.1 µM | inhibition | -0.2% |
| Cn1cncc1C1=CN(c2ncnc3[nH]cnc23)CCS1 | enzyme activity | inhibitor | radiometric | 50 nM | inhibition | 25.6% |
| Cc1c(NC(=O)c2cc(C(N)=O)nc3cc(F)ccc23)c(C(F)(F)F)nn1Cc1ccc(C(C)(C)C)cc1 | cell-free assay | – | competition with immobilised ligand | 1 µM | remaining binding | 100% |
| CC(C)(C)c1nc(-c2cccc(NS(=O)(=O)c3c(F)cccc3F)c2F)c(-c2ccnc(N)n2)s1 | enzyme activity | inhibitor | radiometric | 1 µM | remaining activity | 147% |
| Nc1ncnc2occ(-c3ccc(NC(=O)Nc4cc(C(F)(F)F)ccc4F)cc3)c12 | cell-free assay | – | – | 20 µM | remaining signal | 43% |
| CCN(CC)CCNC(=O)c1c(C)[nH]c(/C=C2\C(=O)Nc3ccc(Cl)cc32)c1C | enzyme activity | inhibitor | – | 0.5 µM | remaining activity | 82.9% |
| O=C(Nc1ccc(Oc2ccc(F)cc2)cc1)N1CCc2ncccc2[C@H]1c1ccc(F)cc1 | cell-free assay | – | competition with immobilised ligand | 1 µM | remaining binding | 85% |
| CCN(CC)c1ccc(C2=NNC(=O)CC2C)cc1[N+](=O)[O-] (stereo not shown) | enzyme activity | inhibitor | – | 10 µM | remaining activity | 106% |
| N#Cc1ccc(Nc2ccc3[nH]c(=O)[nH]c3c2)c(Cl)c1 | cell-free assay | – | competition with immobilised ligand | 1 µM | remaining binding | 100% |
| O=c1cc(-c2cccc3c2Sc2ccccc2S3)oc(N2CCOCC2)c1 | enzyme activity | inhibitor | – | 0.5 µM | remaining activity | 106% |
| CN(C)C(=O)Cn1cc(-c2nc([C@@](C)(c3ccc(-c4cnc(N)nc4)cc3)C3CC3)no2)cn1 | cell-free assay | – | competition with immobilised ligand | 1 µM | remaining binding | 100% |
| CC(C)(O)[C@H]1CC[C@H](Nc2ccc3ncc(-c4cccc(C(F)(F)F)c4)n3n2)CC1 | enzyme activity | inhibitor | – | 1 µM | remaining activity | 15.4% |
| C[C@@H]1CN(c2cc(-c3nn(C)c4ccc(OC5(C)CC5)cc34)ncn2)C[C@H](C)O1 | cell-free assay | – | competition with immobilised ligand | 1 µM | remaining binding | 99% |
| Cn1cnc(Br)c1C1=CN(c2ncnc3[nH]cnc23)CCS1 | enzyme activity | inhibitor | radiometric | 50 nM | inhibition | 32.9% |
| Cc1c(C(=O)O)cc(-c2ccc(C3CCNCC3)cc2)c2ccc(-c3ccc(C(F)(F)F)cc3)cc12 | cell-free assay | – | competition with immobilised ligand | 1 µM | remaining binding | 100% |
| CNC(=O)c1cc(Oc2ccc(NC(=O)Nc3ccc(Cl)c(C(F)(F)F)c3)cc2)ccn1 | enzyme activity | inhibitor | – | 0.3 µM | inhibition | 8% |
| CC1=C(C#N)C(c2ccc3c(c2)c(NC(=O)c2ccccc2C)nn3C)C(C#N)=C(C)N1 | cell-free assay | – | competition with immobilised ligand | 1 µM | remaining binding | 71% |
| O=C(Nc1cnn(-c2csc(C(=O)NC3COC3)c2)c1)Nc1c(F)cccc1Cl | enzyme activity | inhibitor | – | 5 µM | remaining activity | 111% |
